According to ChEMBL document CHEMBL3627671, “Novel derivatives of nitro-substituted salicylic acids: Synthesis, antimicrobial activity and cytotoxicity” (Bioorg Med Chem, 2015):

Tests used:
Format in all cases: functional
[1] = tested on: Mycobacterium tuberculosis; experiment: Antimycobacterial activity against Mycobacterium tuberculosis H37Rv 331/88 after 14 days; details: H37Rv 331/88, 336 h
[2] = tested on: Mycobacterium tuberculosis; experiment: Antimycobacterial activity against Mycobacterium tuberculosis H37Rv 331/88 after 21 days; details: H37Rv 331/88, 504 h
Mycobacterium avium [3] = experiment: Antimycobacterial activity against Mycobacterium avium 330/80 after 14 days; details: 330/80, 336 h
Mycobacterium avium [4] = experiment: Antimycobacterial activity against Mycobacterium avium 330/80 after 21 days; details: 330/80, 504 h
Mycobacterium kansasii [5] = experiment: Antimycobacterial activity against Mycobacterium kansasii 235/80 after 7 days; details: 235/80, 168 h
How it was run: (§1)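 Šula's semisynthetic medium micromethod at 37 °C, read after 7, 14 and 21 days. The 1.0 McFarland suspension was diluted 10^-4. MIC determined. 6509/96 is a clinical isolate.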

Mycobacterium kansasii [6] = experiment: Antimycobacterial activity against Mycobacterium kansasii 235/80 after 14 days; details: 235/80, 336 h; how it was run: as §1
Mycobacterium kansasii [7] = experiment: Antimycobacterial activity against Mycobacterium kansasii 235/80 after 21 days; details: 235/80, 504 h; how it was run: as §1
Mycobacterium kansasii [8] = experiment: Antimycobacterial activity against Mycobacterium kansasii 6509/96 after 7 days; details: 6509/96, 168 h; how it was run: as §1
Mycobacterium kansasii [9] = experiment: Antimycobacterial activity against Mycobacterium kansasii 6509/96 after 14 days; details: 6509/96, 336 h; how it was run: as §1
Mycobacterium kansasii [10] = experiment: Antimycobacterial activity against Mycobacterium kansasii 6509/96 after 21 days; details: 6509/96, 504 h; how it was run: as §1
Staphylococcus aureus [11] = experiment: Antibacterial activity against Staphylococcus aureus CCM 4516/08 after 24 hrs by microdilution broth method; details: CCM 4516/08, 24 h
Staphylococcus aureus [12] = experiment: Antibacterial activity against Staphylococcus aureus CCM 4516/08 after 48 hrs by microdilution broth method; details: CCM 4516/08, 48 h
Staphylococcus aureus [13] = experiment: Antibacterial activity against methicillin-resistant Staphylococcus aureus H 5996/08 after 24 hrs by microdilution broth method; details: H 5996/08, 24 h
Staphylococcus aureus [14] = experiment: Antibacterial activity against methicillin-resistant Staphylococcus aureus H 5996/08 after 48 hrs by microdilution broth method; details: H 5996/08, 48 h
[15] = tested on: Staphylococcus epidermidis; experiment: Antibacterial activity against Staphylococcus epidermidis H 6966/08 after 24 hrs by microdilution broth method; details: H 6966/08, 24 h
How it was run: (§2)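 Mueller-Hinton broth microdilution (modified M07-A07), pH 7.4 (±0.2). Compounds dissolved in DMSO, tested at final 500 to 0.49 µmol/L. Inoculum in sterile water matched to 0.5 McFarland. Incubated in the dark, humid atmosphere, 35 °C, read at 24 and 48 h visually and at 540 nm. MIC taken as ≥95% growth reduction (IC95) versus control.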

[16] = tested on: Staphylococcus epidermidis; experiment: Antibacterial activity against Staphylococcus epidermidis H 6966/08 after 48 hrs by microdilution broth method; details: H 6966/08, 48 h; how it was run: as §2
Enterococcus sp. [17] = experiment: Antibacterial activity against Enterococcus sp. J 14365/08 after 24 hrs by microdilution broth method; details: J 14365/08, 24 h; how it was run: as §2
Enterococcus sp. [18] = experiment: Antibacterial activity against Enterococcus sp. J 14365/08 after 48 hrs by microdilution broth method; details: J 14365/08, 48 h; how it was run: as §2
Escherichia coli [19] = experiment: Antibacterial activity against Escherichia coli CCM4517 after 24 hrs by microdilution broth method; details: CCM4517, 24 h; how it was run: as §2
Escherichia coli [20] = experiment: Antibacterial activity against Escherichia coli CCM4517 after 48 hrs by microdilution broth method; details: CCM4517, 48 h; how it was run: as §2
Klebsiella pneumoniae [21] = experiment: Antibacterial activity against Klebsiella pneumoniae D 11750/08 after 24 hrs by microdilution broth method; details: D 11750/08, 24 h; how it was run: as §2
Klebsiella pneumoniae [22] = experiment: Antibacterial activity against Klebsiella pneumoniae D 11750/08 after 48 hrs by microdilution broth method; details: D 11750/08, 48 h; how it was run: as §2
Klebsiella pneumoniae [23] = experiment: Antibacterial activity against ESBL-positive Klebsiella pneumoniae J 14368/08 after 24 hrs by microdilution broth method; details: J 14368/08, 24 h; how it was run: as §2
Klebsiella pneumoniae [24] = experiment: Antibacterial activity against ESBL-positive Klebsiella pneumoniae J 14368/08 after 48 hrs by microdilution broth method; details: J 14368/08, 48 h; how it was run: as §2
Pseudomonas aeruginosa [25] = experiment: Antibacterial activity against Pseudomonas aeruginosa CCM 1961 after 24 hrs by microdilution broth method; details: CCM 1961, 24 h; how it was run: as §2
Pseudomonas aeruginosa [26] = experiment: Antibacterial activity against Pseudomonas aeruginosa CCM 1961 after 48 hrs by microdilution broth method; details: CCM 1961, 48 h; how it was run: as §2
Candida albicans [27] = experiment: Antifungal activity against Candida albicans ATCC 44859 after 24 hrs by microdilution broth method; details: ATCC 44859, 24 h
How it was run: (§3)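 CLSI M27-A3 broth microdilution in RPMI 1640 with glutamine, buffered to pH 7.0 with MOPS; DMSO diluent. Yeast inoculum 5 × 10^3 ± 0.2 CFU/mL. Moulds grown on Sabouraud agar 3–10 days before spore harvest, final inoculum 0.5-5 × 10^4 CFU/mL, checked in a Bürker chamber. Incubated dark, humid, 35 °C, read at 24 and 48 h visually and at 540 nm. MIC taken as ≥80% (yeasts) or ≥50% (filamentous) growth reduction versus control.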

Candida albicans [28] = experiment: Antifungal activity against Candida albicans ATCC 44859 after 48 hrs by microdilution broth method; details: ATCC 44859, 48 h; how it was run: as §3
Candida tropicalis [29] = experiment: Antifungal activity against Candida tropicalis 156 after 24 hrs by microdilution broth method; details: Candida tropicalis, 156, 24 h; how it was run: as §3
Candida tropicalis [30] = experiment: Antifungal activity against Candida tropicalis 156 after 48 hrs by microdilution broth method; details: Candida tropicalis, 156, 48 h; how it was run: as §3
Pichia kudriavzevii [31] = experiment: Antifungal activity against Candida krusei E28 after 24 hrs by microdilution broth method; details: E28, 24 h; how it was run: as §3
Pichia kudriavzevii [32] = experiment: Antifungal activity against Candida krusei E28 after 48 hrs by microdilution broth method; details: E28, 48 h; how it was run: as §3
Nakaseomyces glabratus [33] = experiment: Antifungal activity against Candida glabrata 20/I after 24 hrs by microdilution broth method; how it was run: as §3
Nakaseomyces glabratus [34] = experiment: Antifungal activity against Candida glabrata 20/I after 48 hrs by microdilution broth method; how it was run: as §3
Trichosporon asahii [35] = experiment: Antifungal activity against Trichosporon asahii 1188 after 24 hrs by microdilution broth method; details: Trichosporon asahii, 1188, 24 h; how it was run: as §3
Trichosporon asahii [36] = experiment: Antifungal activity against Trichosporon asahii 1188 after 48 hrs by microdilution broth method; details: Trichosporon asahii, 1188, 48 h; how it was run: as §3
Aspergillus fumigatus [37] = experiment: Antifungal activity against Aspergillus fumigatus 231 after 24 hrs by microdilution broth method; details: Aspergillus fumigatus, 231, 24 h; how it was run: as §3
Aspergillus fumigatus [38] = experiment: Antifungal activity against Aspergillus fumigatus 231 after 48 hrs by microdilution broth method; details: Aspergillus fumigatus, 231, 48 h; how it was run: as §3
Lichtheimia corymbifera [39] = experiment: Antifungal activity against Absidia corymbifera 272 after 24 hrs by microdilution broth method; details: Lichtheimia corymbifera, 272, 24 h; how it was run: as §3
Lichtheimia corymbifera [40] = experiment: Antifungal activity against Absidia corymbifera 272 after 48 hrs by microdilution broth method; details: Lichtheimia corymbifera, 272, 48 h; how it was run: as §3
[41] = tested on: Trichophyton mentagrophytes; experiment: Antifungal activity against Trichophyton mentagrophytes 445 after 24 hrs by microdilution broth method; details: Trichophyton mentagrophytes, 445, 24 h
[42] = tested on: Trichophyton mentagrophytes; experiment: Antifungal activity against Trichophyton mentagrophytes 445 after 48 hrs by microdilution broth method; details: Trichophyton mentagrophytes, 445, 48 h

Measured: MIC

O=C(Nc1cccc(I)c1)c1cc([N+](=O)[O-])ccc1O
250 µM: Enterococcus sp. [17] | Trichosporon asahii [35] | Aspergillus fumigatus [37] | Aspergillus fumigatus [38]
31.2 µM: Staphylococcus aureus [11] | Staphylococcus aureus [12] | Staphylococcus aureus [13] | Staphylococcus aureus [14] | [15] | [16]
125 µM: Mycobacterium avium [3] | Mycobacterium avium [4] | [41] | [42]
32 µM: Mycobacterium kansasii [6] | Mycobacterium kansasii [8]
16 µM: [1] | [2] | Mycobacterium kansasii [5]
500 µM: Candida albicans [27] | Candida tropicalis [29] | Candida tropicalis [30] | Pichia kudriavzevii [31] | Pichia kudriavzevii [32] | Nakaseomyces glabratus [33] | Nakaseomyces glabratus [34] | Trichosporon asahii [36] | Lichtheimia corymbifera [39]
62.5 µM: Mycobacterium kansasii [7] | Mycobacterium kansasii [9] | Mycobacterium kansasii [10]
> 500 µM: all other assays above

O=C(Nc1cccc(Br)c1)c1cc([N+](=O)[O-])ccc1O
500 µM: Enterococcus sp. [17] | Pichia kudriavzevii [31] | Trichosporon asahii [35] | Trichosporon asahii [36] | Aspergillus fumigatus [37] | Aspergillus fumigatus [38] | Lichtheimia corymbifera [39] | Lichtheimia corymbifera [40]
62.5 µM: Mycobacterium kansasii [6] | Mycobacterium kansasii [7] | Mycobacterium kansasii [9] | Mycobacterium kansasii [10] | Staphylococcus aureus [12] | Staphylococcus aureus [14]
125 µM: Mycobacterium avium [3]
16 µM: [1] | [2]
31.2 µM: Staphylococcus aureus [11] | Staphylococcus aureus [13] | [15]
250 µM: Mycobacterium avium [4] | [16] | [41] | [42]
32 µM: Mycobacterium kansasii [5] | Mycobacterium kansasii [8]
> 500 µM: all other assays above

O=C(Nc1cccc(Cl)c1)c1cc([N+](=O)[O-])ccc1O
500 µM: Enterococcus sp. [17] | Pichia kudriavzevii [31] | Aspergillus fumigatus [37] | Aspergillus fumigatus [38]
250 µM: [41] | [42]
32 µM: Mycobacterium kansasii [6] | Mycobacterium kansasii [8]
31.2 µM: Staphylococcus aureus [11]
16 µM: [1] | [2] | Mycobacterium kansasii [5]
62.5 µM: Mycobacterium kansasii [7] | Mycobacterium kansasii [9] | Mycobacterium kansasii [10] | Staphylococcus aureus [12] | Staphylococcus aureus [13] | Staphylococcus aureus [14] | [15] | [16]
125 µM: Mycobacterium avium [3] | Mycobacterium avium [4]
> 500 µM: all other assays above

O=C(Nc1cccc(F)c1)c1cc([N+](=O)[O-])ccc1O
62.5 µM: Mycobacterium kansasii [6] | Mycobacterium kansasii [7] | Mycobacterium kansasii [9] | Mycobacterium kansasii [10]
16 µM: [1] | Mycobacterium kansasii [5]
32 µM: [2] | Mycobacterium kansasii [8]
500 µM: [41] | [42]
250 µM: [16]
125 µM: Mycobacterium avium [3] | Mycobacterium avium [4] | Staphylococcus aureus [11] | Staphylococcus aureus [12] | Staphylococcus aureus [13] | Staphylococcus aureus [14] | [15]
> 500 µM: all other assays above

O=C(Nc1ccc([N+](=O)[O-])c(C(F)(F)F)c1)c1cc([N+](=O)[O-])ccc1O
62.5 µM: Mycobacterium kansasii [6] | Mycobacterium kansasii [8] | Mycobacterium kansasii [9] | Staphylococcus aureus [11] | Staphylococcus aureus [12]
32 µM: [1] | [2] | Mycobacterium kansasii [5]
31.2 µM: Staphylococcus aureus [13] | Staphylococcus aureus [14]
125 µM: Mycobacterium avium [3] | Mycobacterium avium [4] | Mycobacterium kansasii [7] | Mycobacterium kansasii [10] | [15] | [16]
> 500 µM: all other assays above
